Assay results: ChEMBL document CHEMBL3616462, “Synthesis and antiviral activity of maleopimaric and quinopimaric acids' derivatives” (Bioorg Med Chem, 2015)
pEC50: −log10 of the molar value.

Columns and labels:
[1] = Selectivity index, ratio of toxicity against human Huh7ET cells assessed as reduction in beta-actin RNA levels at 20 uM to antiviral activity against HCV infected in human Huh7ET cells assessed as reduction in HCV RNA-derived luciferase activity at 20 uM by luciferase reporter gene assay; type: cell-based, Huh-7; conditions: read-out: Selectivity Index
How it was run: (§1)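 HCV RNA replicon assay in Huh7 ET cells. Compounds were added in triplicate at a single concentration of 20 µM. Antiviral activity was read as HCV RNA-derived luciferase signal, expressed as % of control. Toxicity was read as β-actin RNA, % of control. SI = toxicity/antiviral activity. Interferon-α (2 IU/mL) was the positive control.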

[2] = Selectivity index, ratio of CC50 for Influenza B virus (B/Florida/4/2006) infected MDCK cells to EC50 for antiviral activity against Influenza B virus (B/Florida/4/2006) in MDCK cells; type: toxicity, cell-based; conditions: dog; read-out: Ratio CC50/EC50
[3] = Cytotoxicity against Influenza A virus (A/California/07/2009(H1N1)) infected MDCK cells; type: cell-based, Canis lupus familiaris; conditions: dog
[4] = Selectivity index, ratio of CC50 for Adenovirus Chicago 65089 infected human A549 cells to EC50 for antiviral activity against Adenovirus Chicago 65089 infected in human A549 cells; type: toxicity, cell-based; conditions: A549 cells infected with Adenovirus Chicago 65089, read-out: Ratio CC50/EC50
[5] = Selectivity index, ratio of CC50 for Influenza A virus (A/California/07/2009(H1N1)) infected MDCK cells to EC50 for antiviral activity against Influenza A virus H1N1 (A/California/07/2009(H1N1)) infected in MDCK cells; type: toxicity, cell-based; conditions: dog; read-out: Ratio CC50/EC50
[6] = system: Hepatitis B virus; experiment: Antiviral activity against HBV infected in human HepG2(2.2.15) cells; type: functional, organism-based
How it was run: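 Primary anti-HBV screen in confluent 2.2.15 cells, run alongside a toxicity assay in the same cells. Compounds were supplied as DMSO solutions.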

[7] = system: Hepatitis C virus; experiment: Antiviral activity against HCV infected in human Huh7ET cells assessed as reduction in HCV RNA-derived luciferase activity at 20 uM by luciferase reporter gene assay; type: functional, Hepacivirus hominis; conditions: Huh-7; how it was run: as §1
[8] = Antiviral activity against SARS coronavirus Urbani infected in African green monkey Vero 76 cells; type: functional, cell-based; conditions: Severe acute respiratory syndrome-related coronavirus
[9] = Cytotoxicity against Adenovirus Chicago 65089 infected human A549 cells; type: cell-based; conditions: A549 cells infected with Adenovirus Chicago 65089
How it was run: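 Respiratory-virus panel screen on A-549 cells, with compounds supplied as DMSO solutions. CC50 is the cell inhibitory concentration at the 50% endpoint, in µM.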

[10] = Selectivity index, ratio of CC50 for Influenza A virus (A/Viet Nam/1203/2004(H5N1)) infected MDCK cells to EC50 for antiviral activity against Influenza A virus (A/Viet Nam/1203/2004(H5N1)) infected in MDCK cells; type: toxicity, cell-based; conditions: dog; read-out: Ratio CC50/EC50
[11] = Cytotoxicity against Influenza A virus (A/Viet Nam/1203/2004(H5N1)) infected MDCK cells; type: cell-based, Canis lupus familiaris; conditions: dog
[12] = Cytotoxicity against HBV infected human HepG2(2.2.15) cells; type: cell-based; conditions: HBV infected HepG2(2.2.15) cells
How it was run: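 Toxicity was measured on confluent 2.2.15 cells alongside the primary anti-HBV assay. CC50 is given in µM.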

[13] = system: Influenza B virus; experiment: Antiviral activity against Influenza B virus (B/Florida/4/2006) in MDCK cells; type: functional, cell-based; conditions: B/Florida/4/2006, MDCK
[14] = Selectivity index, ratio of CC50 for human rhinovirus 2 infected MDCK cells to EC50 for antiviral activity against human rhinovirus 2 infected in MDCK cells; type: toxicity, cell-based; conditions: dog, MDCK cells infected with human rhinovirus 2; read-out: Ratio CC50/EC50
[15] = system: human papillomavirus 11; experiment: Antiviral activity against HPV11 infected in PHK cells epithelial raft cultures by standard AACF screening assay; type: functional, organism-based; conditions: human papillomavirus 11, PHK
[16] = system: rhinovirus A2; experiment: Antiviral activity against human rhinovirus 2 infected in MDCK cells; type: functional, organism-based; conditions: Rhinovirus A
[17] = Selectivity index, ratio of CC50 for Influenza A virus (A/Brisbane/10/2007(H3N2)) infected MDCK cells to EC50 for antiviral activity against Influenza A virus (A/Brisbane/10/2007(H3N2)); type: toxicity, cell-based; conditions: dog; read-out: Ratio CC50/EC50
[18] = Cytotoxicity against Influenza B virus (B/Florida/4/2006) infected MDCK cells; type: cell-based, Canis lupus familiaris; conditions: dog
[19] = Cytotoxicity against human rhinovirus 2 infected MDCK cells; type: cell-based, Canis lupus familiaris; conditions: dog, MDCK cells infected with human rhinovirus 2
[20] = Antiviral activity against Influenza A virus (A/Viet Nam/1203/2004(H5N1)) infected in MDCK cells; type: functional, cell-based
[21] = Antiviral activity against Influenza A virus (A/Brisbane/10/2007(H3N2)) infected in MDCK cells; type: functional, cell-based
[22] = Antiviral activity against Influenza A virus (A/California/07/2009(H1N1)) infected in MDCK cells; type: functional, cell-based
[23] = Cytotoxicity against SARS coronavirus Urbani infected African green monkey Vero 76 cells; type: cell-based; conditions: chlorocebus sabaeus, Vero 76 cells infected with SARS coronavirus Urbani
[24] = system: unidentified adenovirus; experiment: Antiviral activity against Adenovirus Chicago 65089 infected in human A549 cells; type: functional, organism-based; conditions: Chicago 65089, A549
[25] = Cytotoxicity against Influenza A virus (A/Brisbane/10/2007(H3N2)) infected MDCK cells; type: cell-based, Canis lupus familiaris; conditions: dog
[26] = Cytotoxicity against HPV11 infected PHK cells epithelial raft cultures by standard AACF screening assay; type: cell-based; conditions: human
[27] = Toxicity against human Huh7ET cells assessed as reduction in beta-actin RNA levels at 20 uM; type: cell-based, Huh-7; conditions: Huh7ET cells, values are per cent of control
How it was run: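 HCV RNA replicon assay in Huh7 ET cells. Compounds were added in triplicate at a single concentration of 20 µM. Cytotoxicity was read as β-actin RNA as % of control, alongside HCV RNA-derived luciferase activity. Interferon-α (2 IU/mL) was the positive control.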

[28] = Selectivity index, ratio of CC50 for HPV11 infected PHK cells epithelial raft cultures by standard AACF screening assay to EC50 for HPV11 infected in PHK cells epithelial raft cultures by standard AACF screening assay
[29] = Selectivity index, ratio of CC50 for ARS coronavirus Urbani infected African green monkey Vero 76 cells to EC50 for antiviral activity against ARS coronavirus Urbani infected in African green monkey Vero 76 cells; type: toxicity, cell-based; conditions: Vero 76 cells infected with SARS coronavirus Urbani, read-out: Ratio CC50/EC50

Row | Structure (SMILES) | selectivity ratio at 20 µM [1] | selectivity ratio [2] | pEC50 [6] | EC90 [6] [µM] | inhibition at 20 µM [7] [%] | pEC50 [8] | CC50 [9] [µM] | selectivity ratio [10] | CC50 [11] [µM] | CC50 [12] [µM] | pEC50 [13] | pEC50 [15] | pEC50 [16] | CC50 [18] [µM] | CC50 [19] [µM] | pEC50 [20] | CC50 [23] [µM] | pEC50 [24] | CC50 [26] [µM] | response, % of control at 20 µM [27] [%] | also measured
1 | COC(=O)[C@H]1[C@@H](C(=O)OC)C2(C(=O)OC)CC[C@@H]3[C@](C)(CCC[C@@]3(C)C(=O)OC)[C@H]2C[C@H]1C(=O)C(C)C (stereo partly specified) | < 1 | 1.1 | < 5.00 | > 10 | 0.6 | < 4.52 | 32 | 1 | 3.3 | 189 | 5.49 | < 4.30 | 4.49 | 3.5 | 32 | 5.49 | 30 | 4.49 | < 50 | 88.1 | CC50 [3]: 33 µM; selectivity ratio [4]: 1; selectivity ratio [5]: 1; selectivity ratio [14]: 1; selectivity ratio [17]: 1; pEC50 [21]: 4.49; pEC50 [22]: 4.49; CC50 [25]: 33 µM; Ratio CC50/EC50 [28]: 30
2 | COC(=O)[C@H](C)NC(=O)[C@]1(C)CCC[C@]2(C)[C@H]3C[C@H]4C(C(C)C)=C[C@]3(CC[C@H]21)[C@@H]1C(=O)CCC(=O)[C@@H]14 | > 1 | 1.5 | < 5.00 | > 10 | 60.8 | 4.52 | 47 | 1.1 | 33 | 86 | 4.66 | > 4.60 | < 4.60 | 33 | 25 | 4.51 | 32 | < 4.33 | < 25 | 54 | selectivity ratio [29]: 1.1; Ratio CC50/EC50 [28]: 20
